A selection: hits, their analogues and other compounds. The true share with any hit is near 2.5%.
SENP1 inh = human SENP1 catalytic domain inhibitors, primary screen, biochemical, FRET, uHTS; AID 624204, 2012; hit rate 0.21% among 360,000; inhibition, % at 10 µM; recombinant SENP1 catalytic domain, CyPet-SUMO1-YPet FRET cleavage; Sentrin-specific protease 1 (Homo sapiens), Q9P0U3;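 active = inhibition at least 30% at 10 µM, raw YFP signal under a set limit, fluorescence ratio 0.5 to 1.5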;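 also: 0% = enzyme with DMSO and 100% = no enzyme wells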
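Material – human SENP1 catalytic domain · Input – SENP1 enzyme, 20 pM final · Compound dosing – single concentration of 10 µM compound, 0.5% DMSO final · Timing – enzyme reaction for 50 min at room temperature, dark · Measured by – FRET fluorescence in CFP and YFP emission channels · Control set – no-enzyme wells low, DMSO-plus-enzyme wells high control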
SENP7 inh = SENP7 protease inhibitors, primary screen, biochemical, luminescence, uHTS. Sentrin-specific protease 7 (Homo sapiens), Q9BQF6. recombinant SENP7, Z-RLRGG-aminoluciferin luminescence, 40 min. inhibition, % at 5 µM. hit rate 1.5% among 330,000;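 active = inhibition above about 50% at the single test dose, limit read from the data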;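 also: plate controls were DMSO with enzyme for no effect and no enzyme buffer wells for full effect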
Target sequence (Q9BQF6 706-1050 limits assumed): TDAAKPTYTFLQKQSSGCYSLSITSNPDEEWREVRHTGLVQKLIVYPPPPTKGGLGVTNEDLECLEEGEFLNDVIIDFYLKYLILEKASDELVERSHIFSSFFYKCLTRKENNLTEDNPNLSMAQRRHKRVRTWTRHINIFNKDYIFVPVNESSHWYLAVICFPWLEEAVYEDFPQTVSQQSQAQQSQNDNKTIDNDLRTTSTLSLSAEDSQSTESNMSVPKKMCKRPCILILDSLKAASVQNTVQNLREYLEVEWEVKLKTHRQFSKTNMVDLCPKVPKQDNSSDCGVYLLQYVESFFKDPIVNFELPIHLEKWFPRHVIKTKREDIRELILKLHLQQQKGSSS
SENP8 block-1 = SENP8 protease inhibitors, primary screen, biochemical, luminescence; Sentrin-specific protease 8 (Homo sapiens), Q96LD8; purified SENP8, Z-RLRGG-aminoluciferin cleavage; inhibition, % at 10 µM; hit rate 1.2% among 330,000; AID 2540, 2010; in the data active = inhibition above about 50%
SENP8 block-2 = human SENP8 protease inhibitors, primary screen, biochemical, fluorescence, Nedd8 protein substrate, uHTS; recombinant SENP8; inhibition, % at 20 µM; hit rate 0.64% among 360,000; in the data active = inhibition mostly above about 40%, no sharp cut-off; inactive = mostly below about 27%
SENP6 inh = SENP6 protease inhibitors, primary screen, biochemical, luminescence, uHTS; Recombinant SENP6 catalytic domain, aminoluciferin luminescence; inhibition, % at 10 µM; hit rate 1.8% among 330,000; AID 2599, 2010;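 active = inhibition above about 50% at the single tested dose, limit read from the data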;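 also: plate controls were DMSO wells with enzyme for no effect and DMSO wells lacking enzyme for full effect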
SENP8 conf = SENP8 protease inhibitors, retest, confirmation, biochemical, luminescence, single concentration. shares compounds with SENP7 inh. Recombinant SENP8, Z-RLRGG-aminoluciferin luminescence, 60 min. inhibition, % at 12.5 µM. hit rate 40% among 6,200. AID 488912, 2010;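 active = mean inhibition across replicates above about 50%, limit read from the data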
SENP6 confirm = SENP6 protease inhibitors, confirmation, biochemical, luminescence, single concentration | recombinant SENP6, Z-RLRGG-aminoluciferin luminescence | inhibition, % at 12.5 µM | shares compounds with SENP7 inh | hit rate 58% among 6,200
SENP7 confirm = SENP7 protease inhibitors, retest, confirmation, biochemical, luminescence, single concentration | shares compounds with SENP7 inh | recombinant SENP7, Z-RLRGG-aminoluciferin luminescence, 40 min | inhibition, % at 12.5 µM | hit rate 69% among 6,200
Casp3 select = caspase-3 protease inhibitors, confirmation, selectivity assay for SENP inhibitor project, biochemical, single concentration; shares compounds with SENP7 inh; purified caspase-3, Z-DEVD-aminoluciferin luminescence, 60 min; inhibition, % at 12.5 µM; hit rate 60% among 6,200;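 active = mean inhibition above about 50%, limit read from the data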;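 also: plate controls were enzyme with DMSO for no effect and wells without caspase-3 for full effect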
SENP luc ctr = interferes with luciferase luminescence in SENP counter-screen; shares compounds with SENP7 inh; Pre-incubated SENP8/Z-RLRGG-aminoluciferin, luciferase luminescence interference; inhibition, % at 12.5 µM; hit rate 39% among 6,200;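 active = mean inhibition above about 50% when retested at one dose, limit read from the data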;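 also: plate controls were DMSO wells with completed reaction for no effect and substrate without enzyme for full effect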
The depositor's hits bear a star; . = not tested or not shown.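 The calls were made as follows, unless noted: active = mean inhibition above about 50% in the one-dose retest (limit read from the data); inactive = the rest.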

SMILES	SENP1 inh	SENP7 inh	SENP8 block-1	SENP8 block-2	SENP6 inh	SENP8 conf	SENP6 confirm	SENP7 confirm	Casp3 select	SENP luc ctr
O=C1CCC(=O)N1c1ccc(CSc2nc3ccccc3[nH]2)cc1	0	-5	-20	11	-4	.	.	.	.	.
Cc1nc(NCc2ccco2)c2c(C)c(C)sc2n1	1	1	-2	-2	11	.	.	.	.	.
COc1ccc(C(=O)Nc2cccc(C(=O)O)c2)cc1S(=O)(=O)N1CCCC1	0	54*	36	3	51*	38	36	73*	16	9
CC1CC(C)CN(CCCNC(=O)C2CCN(S(=O)(=O)N3CCCCC3)CC2)C1 (stereo not given)	-2	101*	-4	10	19	7	8	-7	-2	-2
O=C(O)c1ccc(N/N=C/c2ccc(-c3ccc(Cl)cc3Cl)o2)cc1	-32	8	12	-365	22	.	.	.	.	.
Nc1c(-c2ccc(Cl)cc2)cnn1-c1ccccc1	1	93*	84*	21	87*	77*	77*	94*	84*	4
[O-]/C(=C(\C(=S)Nc1cccc2ccccc12)[n+]1ccccc1)c1ccc(OC(F)F)cc1	-39	.	.	-202	.	.	.	.	.	.
Cc1ccccc1N=CC1=C(O)c2ccccc2C1=O	3	102*	93*	40*	98*	94*	98*	102*	97*	54*
Cn1ccnc1SCC(=O)N1CCc2ccccc21	1	6	9	6	-1	.	.	.	.	.
Oc1cccc2c(NC(=S)Nc3ccc(SC(F)F)cc3)cccc12	-30	30	53*	-185	85*	24	20	0	4	10
Cc1ccc(O)c(CNc2cccc3cccnc23)c1	-6	65*	84*	-8	-4	-2	21	16	5	4
COc1ccccc1C(=O)N1CCc2ccccc21	0	-4	4	8	-1	.	.	.	.	.
COc1cccc(NC(=O)CC(=O)c2ccc([N+](=O)[O-])cc2)c1	2	58*	69*	22	71*	82*	80*	93*	72*	74*
COc1cccc(/C=C/C(=O)c2ccc(NC3=NCCCS3)cc2)c1	4	41	-4	9	-27	.	.	.	.	.
Cc1ccc(-c2cc(C(=O)N3CCCC3)no2)cc1	2	7	62*	6	68*	-18	24	86*	63*	3
O=C(/C=C/c1c(F)cccc1Cl)N1CCOCC1	1	-6	-24	2	-11	.	.	.	.	.
COc1ccc(-n2c(NC(=O)c3ccco3)c(C#N)c3nc4ccccc4nc32)cc1	-22	87*	95*	-251	97*	-3	68*	54*	4	2

High-throughput results (PubChem)
